Measurements reported in ChEMBL document CHEMBL1649436, “Antiviral activity of MK-4965, a novel nonnucleoside reverse transcriptase inhibitor” (Antimicrob Agents Chemother, 2009).

Key:
PBMC [1] = assay: Cytotoxicity against activated human PBMC after 24 to 72 hrs by alamar blue assay; format: cell-based
How it was run: (§1)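 Cytotoxicity measured with Alamar blue after incubation at 37°C in 5% CO2 for 24, 48 or 72 h, in stationary and activated primary cells (CD4 cells, monocytes, PBMC, macrophages) and proliferating lines (MT4, SupT1, HL60).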

[2] = test system: Human immunodeficiency virus 1; assay: Antiviral activity against HIV1 isolate R8 harboring reverse transcriptase V106A, G190A and F227L mutant relative to drug-sensitive HIV1 CNDO; format: functional
How it was run: (§2)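 Single-cycle PhenoScreen assay run by Monogram Biosciences, using viruses carrying RT sequences from clinical isolates, subtypes/CRFs or PI/NRTI-resistant clade B viruses; nine serial drug concentrations; activity expressed relative to drug-sensitive reference strain CNDO (protease and RT from NL4-3), with multidrug-resistant MDRC4 as assay-performance control.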

[3] = test system: Human immunodeficiency virus 1; assay: Antiviral activity against HIV1 clade F1 harboring mutant reverse transcriptase relative to HIV1 CNDO with wild type reverse transcriptase; format: functional
[4] = test system: Human immunodeficiency virus 1; assay: Selectivity ratio of IC50 for HIV1 isolate R8 reverse transcriptase K103N mutant to IC50 for HIV1 isolate R8 reverse transcriptase
[5] = test system: Human immunodeficiency virus 1; assay: Antiviral activity against HIV1 isolate R8 harboring wild type reverse transcriptase infected in human MT4 cells assessed as inhibition of viral replication after 72 hrs in presence of 50% human serum; format: functional; conditions: Human immunodeficiency virus 1, isolate R8, MT4, 72 h
How it was run: (§3)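 Multiple-cycle assay: MT-4 cells (2.5 × 10^5) infected with R8-based virus at low MOI, no inhibitor, 24 h at 37°C, 5% CO2; washed, reseeded at 5 × 10^4 cells in RPMI 1640 with 10% FBS or 50% type AB human serum; threefold serial dilutions from 833 nM to 0.32 nM; 72 h; p24 in medium by AlphaScreen; EC95 = lowest concentration giving ≥95% p24 reduction versus untreated.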

[6] = test system: Human immunodeficiency virus 1; assay: Antiviral activity against HIV1 CRF01_AE harboring mutant reverse transcriptase relative to HIV1 CNDO with wild type reverse transcriptase; format: functional; how it was run: as §2
[7] = test system: Human immunodeficiency virus 1; assay: Antiviral activity against HIV1 isolate R8 harboring reverse transcriptase K103N and Y181C mutant infected in human MT4 cells assessed as inhibition of viral replication after 72 hrs in presence of 10% FBS; format: functional; conditions: Human immunodeficiency virus 1, isolate R8, MT4, 72 h; how it was run: as §3
[8] = test system: Human immunodeficiency virus 1; assay: Antiviral activity against HIV1 isolate R8 harboring reverse transcriptase L100I mutant relative to drug-sensitive HIV1 CNDO; format: functional; how it was run: as §2
MT4 = assay: Cytotoxicity against human MT4 cells after 24 to 72 hrs by alamar blue assay; format: cell-based; how it was run: as §1
[9] = test system: Human immunodeficiency virus 1; assay: Antiviral activity against HIV1 isolate R8 harboring reverse transcriptase K103N mutant infected in human MT4 cells assessed as inhibition of viral replication after 72 hrs in presence of 50% human serum; format: functional; conditions: Human immunodeficiency virus 1, isolate R8, MT4, 72 h; how it was run: as §3
[10] = Cytotoxicity against activated human macrophage after 24 to 72 hrs by alamar blue assay; format: cell-based; how it was run: as §1
HL-60 = assay: Cytotoxicity against human HL60 cells after 24 to 72 hrs by alamar blue assay; format: cell-based; how it was run: as §1
[11] = test system: Human immunodeficiency virus 1; assay: Antiviral activity against HIV1 isolate R8 harboring reverse transcriptase K103N mutant infected in human MT4 cells assessed as inhibition of viral replication after 72 hrs in presence of 10% FBS; format: functional; conditions: Human immunodeficiency virus 1, isolate R8, MT4, 72 h; how it was run: as §3
[12] = test system: Human immunodeficiency virus 1; assay: Ratio of EC95 for HIV1 isolate R8 harboring reverse transcriptase K103N mutant in presence of 50% human serum to EC95 for HIV1 isolate R8 harboring reverse transcriptase K103N mutant in presence of 10% FBS; format: functional
How it was run: (§4)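 Ratios of EC95 values from the MT-4 multiple-cycle assay: R8 variants infected 24 h at low MOI, then reseeded in RPMI 1640 with 10% FBS or 50% type AB human serum with threefold dilutions (833–0.32 nM) for 72 h; p24 by AlphaScreen; EC95 = lowest concentration cutting p24 ≥95% versus untreated controls.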

[13] = Cytotoxicity against stationary-phase human CD4+ T cells after 24 to 72 hrs by alamar blue assay; format: cell-based; conditions: T-cell; how it was run: as §1
[14] = Cytotoxicity against stationary-phase human monocyte after 24 to 72 hrs by alamar blue assay; format: cell-based; how it was run: as §1
[15] = test system: Human immunodeficiency virus 1; assay: Antiviral activity against HIV1 clade H harboring mutant reverse transcriptase relative to HIV1 CNDO with wild type reverse transcriptase; format: functional
[16] = test system: Human immunodeficiency virus 1; assay: Antiviral activity against HIV1 clade G harboring mutant reverse transcriptase relative to HIV1 CNDO with wild type reverse transcriptase; format: functional
[17] = test system: Human immunodeficiency virus 1; assay: Ratio of EC95 for HIV1 isolate R8 harboring wild type reverse transcriptase in presence of 50% human serum to EC95 for HIV1 isolate R8 harboring wild type reverse transcriptase in presence of 10% FBS; format: functional; how it was run: as §4
[18] = test system: Human immunodeficiency virus 1; assay: Antiviral activity against HIV1 clade D harboring mutant reverse transcriptase relative to HIV1 CNDO with wild type reverse transcriptase; format: functional
PBMC [19] = assay: Cytotoxicity against stationary-phase human PBMC after 24 to 72 hrs by alamar blue assay; format: cell-based; how it was run: as §1
[20] = test system: Human immunodeficiency virus 1; assay: Antiviral activity against HIV1 CRF17_BF harboring mutant reverse transcriptase relative to HIV1 CNDO with wild type reverse transcriptase; format: functional; how it was run: as §2
[21] = test system: Human immunodeficiency virus 1; assay: Antiviral activity against HIV1 isolate R8 harboring reverse transcriptase Y181C mutant infected in human MT4 cells assessed as inhibition of viral replication after 72 hrs in presence of 50% human serum; format: functional; conditions: Human immunodeficiency virus 1, isolate R8, MT4, 72 h; how it was run: as §3
[22] = Cytotoxicity against human SupT1 cells after 24 to 72 hrs by alamar blue assay; format: cell-based; conditions: SUP-T1; how it was run: as §1
[23] = test system: Human immunodeficiency virus 1; assay: Antiviral activity against HIV1 clade B harboring mutant reverse transcriptase relative to HIV1 CNDO with wild type reverse transcriptase; format: functional
[24] = test system: Human immunodeficiency virus 1; assay: Antiviral activity against HIV1 clade C harboring mutant reverse transcriptase relative to HIV1 CNDO with wild type reverse transcriptase; format: functional
[25] = Cytotoxicity against stationary-phase human macrophage after 24 to 72 hrs by alamar blue assay; format: cell-based; how it was run: as §1
[26] = test system: Human immunodeficiency virus 1; assay: Antiviral activity against HIV1 isolate R8 harboring reverse transcriptase K103N and G190A mutant relative to drug-sensitive HIV1 CNDO; format: functional; how it was run: as §2
[27] = test system: Human immunodeficiency virus 1; assay: Antiviral activity against HIV1 clade A harboring mutant reverse transcriptase relative to HIV1 CNDO with wild type reverse transcriptase; format: functional
[28] = test system: Human immunodeficiency virus 1; assay: Ratio of EC95 for HIV1 isolate R8 harboring reverse transcriptase K103N and Y181C mutant in presence of 50% human serum to EC95 for HIV1 isolate R8 harboring wild type reverse transcriptase in presence of 50% human serum; format: functional; how it was run: as §4
[29] = Cytotoxicity against activated human CD4+ T cells after 24 to 72 hrs by alamar blue assay; format: cell-based; conditions: T-cell; how it was run: as §1
[30] = test system: Human immunodeficiency virus 1; assay: Antiviral activity against HIV1 CRF02_AG harboring mutant reverse transcriptase relative to HIV1 CNDO with wild type reverse transcriptase; format: functional; how it was run: as §2
[31] = test system: Human immunodeficiency virus 1; assay: Ratio of EC95 for HIV1 isolate R8 harboring reverse transcriptase K103N mutant in presence of 50% human serum to EC95 for HIV1 isolate R8 harboring wild type reverse transcriptase in presence of 50% human serum; format: functional; how it was run: as §4
[32] = test system: Human immunodeficiency virus 1; assay: Ratio of EC95 for HIV1 isolate R8 harboring reverse transcriptase Y181C mutant in presence of 50% human serum to EC95 for HIV1 isolate R8 harboring wild type reverse transcriptase in presence of 50% human serum; format: functional; how it was run: as §4
[33] = test system: Human immunodeficiency virus 1; assay: Antiviral activity against HIV1 isolate R8 harboring reverse transcriptase K103N and Y181C mutant infected in human MT4 cells assessed as inhibition of viral replication after 72 hrs in presence of 50% human serum; format: functional; conditions: Human immunodeficiency virus 1, isolate R8, MT4, 72 h; how it was run: as §3
[34] = test system: Human immunodeficiency virus 1; assay: Ratio of EC95 for HIV1 isolate R8 harboring reverse transcriptase Y181C mutant in presence of 50% human serum to EC95 for HIV1 isolate R8 harboring reverse transcriptase Y181C mutant in presence of 10% FBS; format: functional; how it was run: as §4
[35] = test system: Human immunodeficiency virus 1; assay: Antiviral activity against HIV1 isolate R8 harboring reverse transcriptase Y188L mutant relative to drug-sensitive HIV1 CNDO; format: functional; how it was run: as §2
[36] = test system: Human immunodeficiency virus 1; assay: Antiviral activity against NRTI-resistant HIV1 harboring mutant reverse transcriptase relative to HIV1 CNDO with wild type reverse transcriptase; format: functional; how it was run: as §2
[37] = test system: Human immunodeficiency virus 1; assay: Antiviral activity against HIV1 isolate R8 harboring reverse transcriptase Y181C mutant infected in human MT4 cells assessed as inhibition of viral replication after 72 hrs in presence of 10% FBS; format: functional; conditions: Human immunodeficiency virus 1, isolate R8, MT4, 72 h; how it was run: as §3
[38] = test system: Human immunodeficiency virus 1; assay: Selectivity ratio of IC50 for HIV1 isolate R8 reverse transcriptase Y181C mutant to IC50 for HIV1 isolate R8 reverse transcriptase
[39] = test system: Human immunodeficiency virus 1; assay: Antiviral activity against PI-resistant HIV1 harboring mutant reverse transcriptase relative to HIV1 CNDO with wild type reverse transcriptase; format: functional; how it was run: as §2
[40] = test system: Human immunodeficiency virus 1; assay: Ratio of EC95 for HIV1 isolate R8 harboring reverse transcriptase K103N and Y181C mutant in presence of 50% human serum to EC95 for HIV1 isolate R8 harboring reverse transcriptase K103N and Y181C mutant in presence of 10% FBS; format: functional; how it was run: as §4
[41] = test system: Human immunodeficiency virus 1; assay: Antiviral activity against NRTI-, PI-resistant HIV1 harboring mutant reverse transcriptase relative to HIV1 CNDO with wild type reverse transcriptase; format: functional; how it was run: as §2
Plasma = assay: Plasma protein binding in HIV1 infected patient; format: ADME, cell-free; conditions: human
[42] = Cytotoxicity against activated human monocyte after 24 to 72 hrs by alamar blue assay; format: cell-based; how it was run: as §1
[43] = test system: Human immunodeficiency virus 1; assay: Antiviral activity against HIV1 isolate R8 harboring wild type reverse transcriptase infected in human MT4 cells assessed as inhibition of viral replication after 72 hrs in presence of 10% FBS; format: functional; conditions: Human immunodeficiency virus 1, isolate R8, MT4, 72 h; how it was run: as §3

For `N#Cc1cc(Cl)cc(Oc2cc(OCc3n[nH]c4nc(N)ccc34)ccc2Cl)c1`, the EC50 (PBMC [1]) was greater than 3000 nM, the fold change (FC) [2] was greater than 100 and the “fold change (FC)” value [3] was 0.72. For the same compound, the fold change (FC) [4] was 2, the EC95 [5] was 0.029 µM and the “fold change (FC)” value [6] was 0.9. For the same compound, the EC95 [7] was 0.128 µM, the “fold change (FC)” value [8] was 0.9 and the EC50 (MT4) was greater than 3000 nM. The EC95 [9] was 0.058 µM, the EC50 [10] was greater than 3000 nM and the EC50 (HL-60) was greater than 3000 nM. The EC95 [11] was 0.013 µM, the “fold change (FC)” value [12] was 4 and the EC50 [13] was greater than 3000 nM. The EC50 [14] was greater than 3000 nM, the “fold change (FC)” value [15] was 0.22 and the “fold change (FC)” value [16] was 0.58. For the same compound, the “fold change (FC)” value [17] was 4, the “fold change (FC)” value [18] was 0.56 and the EC50 (PBMC [19]) was greater than 3000 nM. For the same compound, the “fold change (FC)” value [20] was 1.15, the EC95 [21] was 0.184 µM and the EC50 [22] was greater than 3000 nM. The “fold change (FC)” value [23] was 1.25, the “fold change (FC)” value [24] was 1.07 and the EC50 [25] was greater than 3000 nM. The “fold change (FC)” value [26] was 5, the “fold change (FC)” value [27] was 0.73 and the “fold change (FC)” value [28] was 15. For the same compound, the EC50 [29] was greater than 3000 nM, the “fold change (FC)” value [30] was 0.92 and the “fold change (FC)” value [31] was 2. For the same compound, the “fold change (FC)” value [32] was 6, the EC95 [33] was 0.447 µM and the “fold change (FC)” value [34] was 4. The fold change (FC) [35] was greater than 100, the fold change (FC) [36] was 0.3 and the EC95 [37] was 0.03 µM. For the same compound, the fold change (FC) [38] was 2, the fold change (FC) [39] was 0.84 and the “fold change (FC)” value [40] was 4. The “fold change (FC)” value [41] was 0.18, the Activity (Plasma) was 96.5% and the EC50 [42] was greater than 3000 nM. It also gave an EC95 [43] of 4.4 nM.
